Reference: PMC8861878 (The Journal of pharmacy and pharmacology, 2020)

Legend:
Assay type in all cases: in vitro ADME
[1] = biological target: T1, UGT1A7 (Homo sapiens, UniProt Q9HAW7); assay: Glucuronidation of isobavachin by recombinant UGT1A7, enzyme kinetics; conditions: formation of G1, substrate inhibition model
T1 sequence (Q9HAW7 26-530): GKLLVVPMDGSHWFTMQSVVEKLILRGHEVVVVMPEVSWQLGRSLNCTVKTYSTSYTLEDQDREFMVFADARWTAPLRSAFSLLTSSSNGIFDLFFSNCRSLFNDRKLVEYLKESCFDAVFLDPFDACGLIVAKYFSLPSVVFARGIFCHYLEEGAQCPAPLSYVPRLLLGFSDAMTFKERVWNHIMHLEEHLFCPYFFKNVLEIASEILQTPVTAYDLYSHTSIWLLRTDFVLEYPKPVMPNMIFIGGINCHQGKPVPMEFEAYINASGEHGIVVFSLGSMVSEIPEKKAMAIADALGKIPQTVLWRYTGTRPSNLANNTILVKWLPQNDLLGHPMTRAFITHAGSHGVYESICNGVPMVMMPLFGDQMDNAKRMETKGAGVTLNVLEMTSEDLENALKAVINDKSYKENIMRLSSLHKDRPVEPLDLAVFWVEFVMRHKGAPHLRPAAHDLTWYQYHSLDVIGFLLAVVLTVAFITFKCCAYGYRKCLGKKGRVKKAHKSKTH

[2] = biological target: T2, CYP2C8 (Homo sapiens, UniProt P10632); assay: Inhibition of CYP2C8; conditions: isobavachin 1, 10, 100 μM; substrate paclitaxel (60 μM)
T2 sequence (P10632 1-490): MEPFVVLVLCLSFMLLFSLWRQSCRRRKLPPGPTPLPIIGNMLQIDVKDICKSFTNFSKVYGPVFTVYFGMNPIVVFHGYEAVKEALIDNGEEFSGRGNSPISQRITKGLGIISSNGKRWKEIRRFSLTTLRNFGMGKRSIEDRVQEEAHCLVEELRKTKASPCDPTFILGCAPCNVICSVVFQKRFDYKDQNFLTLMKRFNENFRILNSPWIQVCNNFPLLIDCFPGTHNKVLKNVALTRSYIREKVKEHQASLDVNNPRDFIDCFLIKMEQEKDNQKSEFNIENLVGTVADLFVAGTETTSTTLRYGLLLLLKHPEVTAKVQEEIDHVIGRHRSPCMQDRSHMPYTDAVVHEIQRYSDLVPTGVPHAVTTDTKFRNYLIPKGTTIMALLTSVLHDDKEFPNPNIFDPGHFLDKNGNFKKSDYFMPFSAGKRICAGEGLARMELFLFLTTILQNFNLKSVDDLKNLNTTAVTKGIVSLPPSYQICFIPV
How it was run: (§1)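 Recombinant human CYPs (CYP1A2 and 3A4 at 0.05 mg/ml; CYP2C8 and 2E1 at 0.1 mg/ml) with probe substrate in Tris-HCl 50 mM pH 7.4, MgCl2 5 mM and NADPH 1 mM at 37 °C for 60 min. Run without (control) or with test compound at 1, 10 or 100 μM. Acetonitrile stop; metabolite by UHPLC-TQD-MS; activity versus control, triplicate.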

[3] = biological target: T3, CYP1A2 (Homo sapiens, UniProt P05177); assay: Inhibition of CYP1A2; conditions: isobavachin 1, 10, 100 μM; substrate phenacetin (100 μM)
T3 sequence (P05177 1-516): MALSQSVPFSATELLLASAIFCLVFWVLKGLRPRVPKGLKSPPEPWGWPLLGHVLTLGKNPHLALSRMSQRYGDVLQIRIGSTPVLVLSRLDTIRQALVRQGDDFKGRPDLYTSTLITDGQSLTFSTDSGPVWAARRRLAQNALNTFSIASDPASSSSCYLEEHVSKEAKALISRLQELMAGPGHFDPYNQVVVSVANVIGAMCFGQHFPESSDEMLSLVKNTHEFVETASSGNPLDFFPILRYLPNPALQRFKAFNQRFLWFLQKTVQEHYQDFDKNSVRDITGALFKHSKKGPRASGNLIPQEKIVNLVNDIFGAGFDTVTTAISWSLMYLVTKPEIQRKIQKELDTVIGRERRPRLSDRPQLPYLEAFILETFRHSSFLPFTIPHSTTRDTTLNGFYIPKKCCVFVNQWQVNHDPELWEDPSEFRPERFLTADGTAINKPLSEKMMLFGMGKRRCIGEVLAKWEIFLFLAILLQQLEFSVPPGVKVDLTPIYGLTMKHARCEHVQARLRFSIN
How it was run: as §1

[4] = biological target: CYP2C19 (Homo sapiens, UniProt P33261); assay: Inhibition of CYP2C19
CYP2C19, sequence (P33261 whole entry): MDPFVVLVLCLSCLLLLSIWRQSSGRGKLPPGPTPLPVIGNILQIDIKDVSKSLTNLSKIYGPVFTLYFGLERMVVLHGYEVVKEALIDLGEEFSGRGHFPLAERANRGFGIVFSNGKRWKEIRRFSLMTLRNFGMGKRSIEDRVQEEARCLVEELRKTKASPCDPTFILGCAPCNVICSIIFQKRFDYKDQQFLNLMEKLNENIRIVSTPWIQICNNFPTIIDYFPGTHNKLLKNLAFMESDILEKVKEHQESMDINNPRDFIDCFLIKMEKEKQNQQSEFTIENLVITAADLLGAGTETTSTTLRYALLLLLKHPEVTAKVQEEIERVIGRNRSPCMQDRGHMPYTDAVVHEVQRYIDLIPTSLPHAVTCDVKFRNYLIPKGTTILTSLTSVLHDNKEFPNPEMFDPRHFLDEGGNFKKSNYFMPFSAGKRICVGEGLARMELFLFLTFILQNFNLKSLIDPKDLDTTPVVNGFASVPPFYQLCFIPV

[5] = biological target: T4, CYP2B6 (Homo sapiens, UniProt P20813); assay: Inhibition of CYP2B6
T4 sequence (P20813 1-491): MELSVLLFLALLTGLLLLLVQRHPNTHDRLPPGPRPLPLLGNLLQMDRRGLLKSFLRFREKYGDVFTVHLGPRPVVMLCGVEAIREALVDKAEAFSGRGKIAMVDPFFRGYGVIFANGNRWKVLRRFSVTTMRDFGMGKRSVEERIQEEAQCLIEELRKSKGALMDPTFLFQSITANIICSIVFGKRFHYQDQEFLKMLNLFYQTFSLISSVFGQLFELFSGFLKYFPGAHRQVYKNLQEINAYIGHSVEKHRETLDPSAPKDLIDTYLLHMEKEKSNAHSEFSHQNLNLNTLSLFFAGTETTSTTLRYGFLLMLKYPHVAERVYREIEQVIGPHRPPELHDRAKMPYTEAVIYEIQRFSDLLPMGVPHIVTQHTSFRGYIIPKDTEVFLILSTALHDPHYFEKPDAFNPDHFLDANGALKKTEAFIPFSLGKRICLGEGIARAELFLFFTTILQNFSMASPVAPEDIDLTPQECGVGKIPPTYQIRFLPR

[6] = based on the smallest AIC and SC values

## CC(C)=CCc1c(O)ccc2c1O[C@H](c1ccc(O)cc1)CC2=O [isobavachin]
[1]; substrate inhibition constant
  Ki: 27540 ± 5390 nM
[1]
  CLint (CLmax): 109.18 ± 24.17 μl/min per mg
  Vmax: 3593.00 ± 487.20 pmol/min per mg
[2]
  inhibitory effects: negligible or weak
[3]
  inhibitory effects: negligible or weak
[4]
  IC50: 270 ± 70 nM
[4]; 10 μM isobavachin
  residual activities: 0 % of the negative control
[4]; substrate mephenytoin, competitive model (selected, smallest AIC and SC)
  Ki: 1550 nM
[4]; substrate mephenytoin, mixed-type model (not selected)
  Ki: 1550 ± 530 nM
[4]; substrate mephenytoin, non-competitive model (not selected)
  Ki: 3340 ± 490 nM
[4]; [6]
  Inhibition type: competitive inhibition
[4]; substrate mephenytoin, mixed-type model
  α: >>1
[5]
  IC50: 5000 ± 480 nM
[5]; 10 μM isobavachin
  residual activities: 30.86 % of the negative control
[5]; substrate bupropion, competitive model (not selected)
  Ki: 350 ± 110 nM
[5]; substrate bupropion, mixed-type model (not selected)
  Ki: 1460 ± 620 nM
[5]; substrate bupropion, non-competitive model (selected, smallest AIC and SC)
  Ki: 1930 ± 180 nM
[5]; [6]
  Inhibition type: non-competitive inhibition mode
[5]; substrate bupropion, mixed-type model
  α: 1.49 ± 0.92
